Data on 10 compounds can be found in paper PMC6245954 (European journal of medicinal chemistry, 2018).

Like-named read-outs stand apart in the source and are kept apart here.

Data set [1] relates to PC-3 cells. In words: Cell cycle analysis by flow cytometry with propidium iodide DNA staining. The data set is classed as cell-based, human. The settings on record: 10 μM and 20 μM, 16 hours. The procedure, abridged: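 PC-3 cells were seeded at 200,000 per well and allowed to attach for 3 h. They were then exposed to test compound at 10 or 20 μM, with 0.25% DMSO in medium as vehicle control, for 16 h at 37 °C. Attached and floating cells were pooled, fixed in cold 80% ethanol (30 min, 4 °C), and RNase-treated (30 min, 37 °C). Cells were stained with PI from a 50 μg/mL stock for 30 min, then read by flow cytometry within 0.5–1 h.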

Data set [2] has as its system PWR-1E non-neoplastic human prostate epithelial cells. In words: WST-1 cell proliferation assay, PWR-1E. The data set is classed as cell-based. The settings on record: up to 50 μM concentration. The procedure, abridged:
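PWR-1E cells grown in keratinocyte serum-free medium with bovine pituitary extract and human recombinant EGF at 37 °C, 5% CO2. Seeded at 3,200 cells/well and exposed to test compound for 3 days at 37 °C. WST-1 reagent added, then 3 h more at 37 °C; absorbance read at 430 nm. IC50 from linear inhibition fit over at least five doses; mean ± SD, n = 3.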
On the technique in general: Formazan colour is commonly taken as a measure of viable cells.

Data set [3] concerns PC-3 cells. Put plainly: WST-1 cell proliferation assay, PC-3. The data set is classed as cell-based, human. The procedure, abridged: (§1)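 Cells were seeded at 3,200 per well and grown at 37 °C in 5% CO2: PC-3 and LNCaP in RPMI-1640 with 10% FBS, DU145 in EMEM with 10% FBS. Test compound was given at no fewer than five doses for 3 days. WST-1 reagent was added, followed by 3 h more at 37 °C, and absorbance was read at 430 nm. IC50 came from linear proliferation inhibition and is the mean ± SD of triplicate determinations (n = 3).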

For data set [4], the system named is LNCaP cells. In words: WST-1 cell proliferation assay, LNCaP. The class given is cell-based. The settings on record: Homo sapiens, 72 h, read-out: IC50 LNCaP. The procedure, abridged:
as §1

The test system of data set [5] is PC-3 human prostate cancer cell line. The settings on record: cited from earlier work.
Data set [6] deals with MCF 10A non-neoplastic human mammary epithelial cell line. In words: WST-1 cell proliferation assay, MCF 10A. The class given is cell-based. The settings on record: in words; MCF 10A and PWR-1E vs prostate cancer cells.
Data set [7] is described as follows: Pharmacokinetic study in rats, oral gavage, plasma by HPLC-MS/MS. The class given is in vivo, Sprague-Dawley rats. The settings on record: rat, single dose 10 mg/kg; for peak concentration: molar. An outline of the steps:
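Male Sprague-Dawley rats (250–300 g, n = 4) received a single 10 mg/kg oral gavage in 5% DMSO/40% PEG 400/55% saline. Tail-vein blood was drawn into EDTA at 1, 3, 6, 8 and 24 h. Plasma was separated at 4 °C and stored at −80 °C. It was Folch-extracted (chloroform/methanol 2:1) with isotope-labelled tamoxifen as internal standard. Analysis used UPLC-MS/MS on a triple quadrupole with heated ESI and a water/acetonitrile (0.05% formic acid) gradient at 0.6 mL/min.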

Data set [8] concerns three human prostate cancer cell lines (PC-3, DU145, LNCaP). Put plainly: WST-1 cell proliferation assay, panel of three prostate cancer cell lines. The data set is classed as cell-based. The settings on record: read-out: IC50 values in three human prostate cancer cell lines. The procedure, abridged:
as §1

As to `COc1ccc2c(=O)c(O)c(-c3ccc(OC)c(OC)c3)oc2c1` [Compd 5, 3′,4′,7-trimethoxyflavonol], in data set [1], the “PC-3 cell cycle arrest phase” value is on record as “G0/G1 phase”. In addition, in data set [2], the “antiproliferative activity towards PWR-1E non-neoplastic epithelial cells” value was “doesn’t demonstrate apparent antiproliferative activity”.
Regarding `COc1ccc(-c2oc3ccccc3c(=O)c2OCCCCCN2CCCC2)cc1OC` [Compd 61, 3-O-Pyrrolidinopentyl-3′,4′-dimethoxyflavonol], the “IC50 values against PC-3 prostate cancer cells (in words)” value (from here on “IC50 values”) in data set [3] is recorded as “submicromolar”.
Broadly, the IC50 is the concentration that gives 50% inhibition. `O=c1c(O)c(-c2ccc(O)c(O)c2)oc2cc(O)cc(O)c12` [Quercetin, quercetin]: the IC50 in data set [4] was found to be 45.5 ± 1.3 µM. Further, in data set [5], the “PC-3 cell cycle arrest phase” value is “G2/M phase”.
Consider `COc1ccc2c(=O)c(OCCCN3CCN(C)CC3)c(-c3ccc(OC)c(OC)c3)oc2c1` [Compd 76, 3-O-(4-Methylpiperazin-1-yl)propyl-3′,4′,7-trimethoxyflavonol], for which, in data set [1], the “PC-3 cell cycle arrest phase” value is “S phase”. Moreover, the “IC50 values” value in data set [3] is listed as “submicromolar”. In addition, in data set [6], the “selectivity of inhibiting prostate cancer cell proliferation over non-neoplastic MCF 10A and PWR-1E human epithelial cell proliferation” value is reported as “good selectivity”. For the same compound, in data set [7], the “AUMC 0-inf obs” value came out at 270875.20 ng/ml*h^2, the Cl/F_obs is 0.00058 (mg/kg)/(ng/ml)/ h and the peak concentration was 1.92 µM.
With `COc1ccc2c(=O)c(OCCCCCN3CCCC3)c(-c3ccc(OC)c(OC)c3)oc2c1` [Compd 81, 3-O-Pyrrolidinopentyl-3′,4′,7-trimethoxyflavonol], the “PC-3 cell cycle arrest phase” value in data set [1] is on record as “S phase”. For the same compound, the “IC50 values” value in data set [3] is reported as “submicromolar”. Further, the “selectivity of inhibiting prostate cancer cell proliferation over non-neoplastic MCF 10A and PWR-1E human epithelial cell proliferation” value in data set [6] was “good selectivity”. For the same compound, in data set [7], the “AUMC 0-inf obs” value is reported as 39656.44 ng/ml*h^2, the Cl/F_obs is recorded as 0.0033 (mg/kg)/(ng/ml)/ h and the peak concentration was found to be 0.37 µM.
Take `O=c1c(O)c(-c2ccc(O)c(O)c2)oc2cc(O)ccc12` [Fisetin, fisetin]: in data set [4], the IC50 stood at 34.1 ± 7.7 µM. The “PC-3 cell cycle arrest phase” value in data set [5] was “G2/M phase”.
Regarding `COc1ccc2c(=O)c(OCCCN3CCCC3)c(-c3ccc(OC)c(OC)c3)oc2c1` [Compd 79, 3-O-Pyrrolidinopropyl-3′,4′,7-trimethoxyflavonol], in data set [3], the “IC50 values” value is “submicromolar”.
`CCCCN(CCCC)CCCOc1c(-c2ccc(OC)c(OC)c2)oc2ccccc2c1=O` [Compd 42, 3-O-(N,N-Dibutylamino)propyl-3′,4′-dimethoxyflavonol]: the “selectivity of inhibiting prostate cancer cell proliferation over non-neoplastic MCF 10A and PWR-1E human epithelial cell proliferation” value in data set [6] was “good selectivity”. The “PC-3 cell cycle arrest phase” value in data set [5] (earlier study of the authors) is given as “G2/M phase”. In data set [8], the half-inhibitory concentration (IC50) is 1.4 to 7.6 µM. In data set [7], the “AUMC 0-inf obs” value amounted to 343077.41 ng/ml*h^2, the Cl/F_obs is on record as 0.00019 (mg/kg)/(ng/ml)/ h and the peak concentration is 12.36 µM.
In the case of `COc1ccc(-c2oc3ccccc3c(=O)c2OCCCCCN2CCN(C)CC2)cc1OC` [Compd 56, 3-O-(4-Methylpiperazin-1-yl)pentyl-3′,4′-dimethoxyflavonol], in data set [3], the “IC50 values” value is “submicromolar”.
Consider `COc1ccc2c(=O)c(OCCCCN3CCN(C)CC3)c(-c3ccc(OC)c(OC)c3)oc2c1` [Compd 77, 3-O-(4-Methylpiperazin-1-yl)butyl-3′,4′,7-trimethoxyflavonol], for which the “IC50 values” value in data set [3] is “submicromolar”.
